{"data": "Results collected from several papers", "organism": "Nakaseomyces glabratus", "note": "Compare with care: the assays were run in different laboratories."}
{"Compound": "CCCCCCOc1c(OC)cc(NC(C)CCCN)c2nc(C(C)(C)C)ccc12 (stereo not drawn)", "test": "microbial killing", "system": "ATCC90030", "quantity": "MFC", "result": "20 µg/mL"}
{"Compound": "COc1ccc(-n2cc(Cn3c(C(=O)O)nc4ccccc4c3=O)nn2)cc1", "test": "microbial growth, broth dilution", "system": "ATCC90030", "conditions": "24 h", "quantity": "IC50", "result": "718 µg/mL"}
{"Compound": "CCCCCCCCCN1CCN(CC(O)(Cn2cncn2)c2ccc(F)cc2F)CC1 (stereo not drawn)", "test": "microbial growth, broth dilution", "system": "ATCC2001", "conditions": "48 h", "quantity": "MIC", "result": "3.9 µg/mL"}
{"Compound": "O=C(O)c1nc2ccccc2c(=O)n1Cc1cn(-c2cccc(F)c2)nn1", "test": "microbial growth, broth dilution", "system": "ATCC90030", "conditions": "24 h", "quantity": "IC50", "result": "262 µg/mL"}
{"Compound": "CCCCOc1c(OC)cc(NC(C)CCCN)c2nc(C(C)(C)C)cc(C)c12 (stereo not drawn)", "test": "microbial growth, broth dilution", "system": "ATCC90030", "quantity": "MIC", "result": "> 20 µg/mL"}
{"Compound": "CCCCCCCCCCCN1CCNCC1", "test": "microbial growth, broth dilution", "system": "ATCC2001", "conditions": "48 h", "quantity": "MIC", "result": "7.8 µg/mL"}
{"Compound": "C[C@@H]1[C@H](O)[C@@H](C)/C=C/C=C/C=C/C=C/C=C/C=C/C=C/[C@H](O[C@@H]2O[C@H](C)[C@@H](O)[C@H](N)[C@@H]2O)C[C@@H]2O[C@](O)(C[C@@H](O)C[C@@H](O)[C@H](O)CC[C@@H](O)C[C@@H](O)CC(=O)O[C@H]1C)C[C@H](O)[C@H]2C(=O)O", "test": "microbial killing", "system": "ATCC90030", "quantity": "MFC", "result": "1.35 µM"}
{"Compound": "CCCCCCCCOc1c(OC)cc(NC(C)CCCNC(=O)C2CCCN2)c2nc(C(C)(C)C)ccc12 (stereo not drawn)", "test": "microbial growth", "system": "ATCC90030", "quantity": "IC50", "result": "11 µg/mL"}
{"Compound": "CN1CCN(CC(O)(Cn2cncn2)c2ccc(F)cc2F)CC1 (stereo not drawn)", "test": "microbial growth, broth dilution", "system": "ATCC2001", "conditions": "48 h", "quantity": "MIC", "result": "31.3 µg/mL"}
{"Compound": "CCCCCCCCOc1c(OC)cc(NC(C)CCCN)c2nc(C(C)(C)C)ccc12 (stereo not drawn)", "test": "microbial killing", "system": "ATCC90030", "quantity": "MFC", "result": "10 µg/mL"}
{"Compound": "CCOC(=O)c1nc2ccccc2c(=O)n1Cc1cn(-c2cccc([N+](=O)[O-])c2)nn1", "test": "microbial growth, broth dilution", "system": "ATCC90030", "conditions": "24 h", "quantity": "IC50", "result": "354 µg/mL"}
{"Compound": "C[C@@H]1[C@H](O)[C@@H](C)/C=C/C=C/C=C/C=C/C=C/C=C/C=C/[C@H](O[C@@H]2O[C@H](C)[C@@H](O)[C@H](N)[C@@H]2O)C[C@@H]2O[C@](O)(C[C@@H](O)C[C@@H](O)[C@H](O)CC[C@@H](O)C[C@@H](O)CC(=O)O[C@H]1C)C[C@H](O)[C@H]2C(=O)O", "test": "microbial growth", "system": "ATCC90030", "quantity": "IC50", "result": "0.31 µg/mL"}
{"Compound": "CCOC(=O)c1nc2ccccc2c(=O)n1Cc1cn(-c2ccc(F)cc2)nn1", "test": "microbial growth, broth dilution", "system": "ATCC90030", "conditions": "24 h", "quantity": "IC50", "result": "292 µg/mL"}
{"Compound": "CCCCCOc1c(OC)cc(NC(C)CCCNC(=O)C(N)Cc2ccccc2)c2nc(C(C)(C)C)ccc12 (stereo not drawn)", "test": "microbial growth", "system": "ATCC90030", "quantity": "IC50", "result": "10.9 µg/mL"}
{"Compound": "COc1ccccc1-n1cc(Cn2c(C(=O)O)nc3ccccc3c2=O)nn1", "test": "microbial growth, broth dilution", "system": "ATCC90030", "conditions": "24 h", "quantity": "IC50", "result": "29.4 µg/mL"}
{"Compound": "CCCCCN1CCNCC1", "test": "microbial growth, broth dilution", "system": "ATCC2001", "conditions": "48 h", "quantity": "MIC", "result": "> 31.3 µg/mL"}
{"Compound": "CCOC(=O)c1nc2ccccc2c(=O)n1Cc1cn(-c2ccccc2)nn1", "test": "microbial growth, broth dilution", "system": "ATCC90030", "conditions": "24 h", "quantity": "IC50", "result": "182 µg/mL"}
{"Compound": "CCCCCCCCCCN1CCN(CC(O)(Cn2cncn2)c2ccc(F)cc2F)CC1 (stereo not drawn)", "test": "microbial growth, broth dilution", "system": "ATCC2001", "conditions": "48 h", "quantity": "MIC", "result": "> 31.3 µg/mL"}
